Screening data (PubChem BioAssay)
The list is not random: actives were taken first. Their share in the collection is about 3.4%.
E-selectin induc: E-selectin induction on HUVECs; P16581; HUVEC E-selectin immunofluorescence imaging; normalized: neutral wells 0, TNF-alpha wells 100; activation, % at 7.58 µM; actives 0.37% (n = 260,000); AID 686992;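 active means mean E-selectin-positive cell signal at least 10% of the positive control, reached in at least 60% of replicates, without over 20% cell loss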
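Read-out: % PE-positive cells | Test system: HUVEC | Doses: One compound dose added by pin transfer | Buffer or medium: EGM-2 over gelatin coat | Signal: Immunofluorescence imaging | Benchmarks: TNF-alpha, DMSO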
ERAP1 HTS inh: ERAP1 (human) enzyme inhibition; Q9NZ08; inhibition, % at 10.7 µM; AID 652197; recombinant ERAP1, Leu-AMC fluorescence, 60 min; actives 0.15% (n = 340,000);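 active means mean replicate inhibition of at least 30%, or all replicates individually reaching that 30% level; inactive means mean below 30% and not every replicate reaching it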;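 further: 0% = neutral control wells and 100% = L-leucinethiol positive control wells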
Target sequence (Q9NZ08 whole entry, looked up): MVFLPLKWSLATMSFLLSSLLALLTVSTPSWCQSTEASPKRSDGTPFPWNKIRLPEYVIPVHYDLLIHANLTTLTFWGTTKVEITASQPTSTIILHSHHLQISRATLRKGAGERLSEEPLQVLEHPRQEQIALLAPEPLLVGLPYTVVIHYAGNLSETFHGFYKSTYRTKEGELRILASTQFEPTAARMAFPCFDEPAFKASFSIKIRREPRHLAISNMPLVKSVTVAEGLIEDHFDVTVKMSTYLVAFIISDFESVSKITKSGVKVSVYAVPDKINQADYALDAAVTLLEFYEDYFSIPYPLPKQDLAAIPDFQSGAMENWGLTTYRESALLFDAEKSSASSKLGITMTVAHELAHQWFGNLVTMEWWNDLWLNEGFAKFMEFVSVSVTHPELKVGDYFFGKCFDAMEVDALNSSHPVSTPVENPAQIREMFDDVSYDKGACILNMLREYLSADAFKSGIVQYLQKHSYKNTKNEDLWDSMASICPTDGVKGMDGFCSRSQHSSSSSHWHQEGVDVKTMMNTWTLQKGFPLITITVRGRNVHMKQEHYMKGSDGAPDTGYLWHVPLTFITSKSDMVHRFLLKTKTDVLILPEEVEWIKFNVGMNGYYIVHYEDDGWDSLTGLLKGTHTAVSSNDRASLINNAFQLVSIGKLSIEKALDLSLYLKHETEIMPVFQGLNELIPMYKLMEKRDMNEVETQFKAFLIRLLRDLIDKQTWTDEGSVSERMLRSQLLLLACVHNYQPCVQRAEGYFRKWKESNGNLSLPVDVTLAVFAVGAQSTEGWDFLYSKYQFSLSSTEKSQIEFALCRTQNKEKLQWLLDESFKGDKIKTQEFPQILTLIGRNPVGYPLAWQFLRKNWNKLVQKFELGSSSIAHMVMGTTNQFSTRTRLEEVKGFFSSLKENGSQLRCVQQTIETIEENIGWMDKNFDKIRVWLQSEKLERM
Ecoli rRNA inh: inhibits bacterial ribosomal RNA function over humanized ribosomes. E. coli WT GFP vs humanized-ribosome RFP mutants, fluorescence, 24 h; active compounds read low; DMSO median 0, no signal -100. GFP signal change (wild-type ribosome), % (no concentration beside the values). actives 1.6% (n = 350,000). AID 720706;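 active means significant combined selectivity score with lowered wild-type GFP, culture density cut under 30%, mutant RFP and density less affected; inactive means any of these conditions unmet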
SIRT5 block: blocks human SIRT5 desuccinylation of peptide; Q9NXA8; Purified SirT5, succinyl-peptide AMC, trypsin-coupled fluorescence; inhibition, % at 15 µM; actives 1.1% (n = 330,000); AID 652115; in the data active means inhibition above about 15%
MLL AF4-AF9 inh: blocks AF4 peptide binding to human AF9 | P42568 | AlphaScreen, biotin-AF4 peptide binding to FLAG-AF9 | inhibition, % at 10 µM | actives 0.47% (n = 350,000) | AID 651704;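 active means every replicate reaching a set inhibition limit, whatever the replicate mean, cut at about 25% in these data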;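 further: 0% = plate neutral control median and 100% = total signal loss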
S100A4 inh HTS: S100A4-myosin IIA interaction inhibition. inhibition, % at 10.7 µM. AID 652163. S100A4/TAMRA-MyoIIA peptide fluorescence polarization. actives 0.14% (n = 360,000). P26447;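 active means mean inhibition of at least 70% across replicates, with every replicate also reaching that level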
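Material: S100A4 monomer (human). Medium: Calcium-containing HEPES buffer, pH 7.2. Probe or stimulus: labelled myosin peptide probe, 5 nM. Compound dosing: one concentration per compound. Timing: polarization read 5 min after assay mix addition, stable 5–60 min. Benchmarks: DMSO as neutral control, TFP as positive control.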
* marks the source's active call; other numbers are inactive results; . = no result given.

SMILES	E-selectin induc	ERAP1 HTS inh	Ecoli rRNA inh	SIRT5 block	MLL AF4-AF9 inh	S100A4 inh HTS
CC(=O)N1CC2(C1)[C@@H](c1ccc(-c3ccc(C#N)cc3)cc1)[C@H](CO)N2C(=O)C1CC1	-0.3	.	-3.5	-6.0	0.1	-5.0
Cc1cccc(C)c1OCC(N)C(C)C (centres undefined)	3.8	105.3*	.	0.3	-16.7	-10.6
Cc1nc(Nc2ccc(C(=O)O)cc2)nc(Nc2ccc(C(=O)O)cc2)c1[N+](=O)[O-]	.	5.1	4.2	11.9	-2.3	-22.1
Oc1cccc2c(NC(=S)Nc3ccc(SC(F)F)cc3)cccc12	.	-2.0	-41.5*	-5.2	8.9	1.7
Cc1cccc(Nc2nc(-c3ccc(O)c(O)c3)cs2)n1	0.0	-1.0	-3.2	2.1	25.7*	1.2
CCCCCCn1cc(CN2CC(N3CCSCC3)CS2(=O)=O)nn1 (centres undefined)	0.0	-1.4	4.3	17.4*	-0.7	-1.0
CC(=O)Nc1ccc(S(=O)(=O)N(CC(=O)Nc2cc(C)on2)Cc2ccc(F)cc2)cc1	1.1	.	-24.2*	-1.4	2.2	5.1
COc1ccc(S(=O)(=O)N(C)C[C@H]2Oc3ncc(-c4ccncc4)cc3C(=O)N([C@@H](C)CO)C[C@H]2C)cc1	0.5	5.8	5.8	-2.8	-32.7	90.1*
CN1C(=O)c2cc(NC(=O)C3CCOCC3)ccc2OC[C@@H]2O[C@@H](CC(=O)NCc3ccc4c(c3)OCO4)CC[C@H]21	0.0	0.6	9.3	0.6	-4.4	20.9
O=C(N/N=C/C=C\c1ccccc1[N+](=O)[O-])c1ccccn1	0.0	0.1	8.4	1.1	-0.3	0.9
CC(C)C(=O)Nc1c(C(=O)N2CCN(c3ncccn3)CC2)oc2ccccc12	.	-4.5	-1.1	-2.0	-1.1	0.4
CC(=O)Nc1ccc(S(=O)(=O)N(CC(=O)NC2CC2)Cc2ccccc2)cc1	.	-4.1	3.2	-14.5	-1.8	-10.3
NC(N)=N/N=C(\N=Nc1ccccc1)c1ccc(Cl)cc1	-0.3	-4.3	-29.6	13.0	34.7*	2.1
C[C@@H]1CN([C@H](C)CO)C(=O)c2cc(NS(=O)(=O)c3cn(C)cn3)ccc2O[C@H]1CN(C)CC1CCCCC1	0.0	-0.4	3.2	17.0*	-2.0	3.3
CCc1nnc(N/N=C/c2ccc(-c3ccc([N+](=O)[O-])cc3)o2)n1N	.	5.3	-36.8*	4.4	7.9	7.0
O=C(Nc1cccc(-c2cn3ccccc3n2)c1)c1cc2ccccc2oc1=O	.	2.6	3.1	19.4*	5.8	-0.8
CCCN1C[C@H](C)[C@H](OC)CN(C)C(=O)c2cc(NC(=O)c3ccc(F)cc3)ccc2OC[C@H]1C	0.1	0.7	-0.1	16.2*	-1.9	11.7
C[C@H](CO)N1C[C@H](C)[C@@H](CN(C)S(=O)(=O)c2cccs2)Oc2ccc(NC(=O)Nc3ccccc3)cc2CC1=O	-0.3	-1.7	-1.0	2.4	-0.6	-2.9
COc1cccc2c(Cl)c(CC=C(Cl)Cl)c(C)nc12	0.8	-7.5	-3.4	-2.8	-2.3	0.6
CC(C)Oc1ccc(C(=O)NC(=S)Nc2ccc(Cl)c(C(=O)O)c2)cc1	-0.6	.	-20.6*	0.1	-0.4	-2.8
N=c1c2c3c(sc2ncn1Nc1ccccc1)CCC3	0.2	-1.0	-17.2*	-0.4	.	-9.0
